This is an account of results in ChEMBL document CHEMBL1212891, “Effect of [6]-shogaol on cytosolic Ca2+ levels and proliferation in human oral cancer cells (OC2)” (J Nat Prod, 2010).

The test system of assay [1] is OC2. The assay is described as follows: Activation of phospholipase A2/C in human OC2 cells assessed as increase in intracellular calcium level at 1 uM. It counts as cell-based. Put shortly: (§1)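 OC2 cells trypsinized (10^6/mL), recovered 1 h in culture medium, loaded with 2 µM fura-2/AM for 30 min at 25 °C, washed and resuspended in Ca2+-containing buffer pH 7.4 (NaCl 140, KCl 5, MgCl2 1, CaCl2 2, HEPES 5, glucose 5 mM). 0.5 million cells/mL stirred at 25 °C. Ratio of 340/380 nm excitation read at 510 nm emission every 1 s. Calibrated with Triton X-100 and EGTA, Kd 155 nM.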

Assay [2] is described as follows: (§2) Cytotoxicity in human OC2 cells assessed as decrease in cell viability after 24 hrs by crystal violate assay. It counts as functional, cell-based. Conditions: OC2, 24 h. Put shortly:
(§3)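 OC2 cells in RPMI with 10% heat-inactivated FCS at 37 °C, 5% CO2. Plated at 1 × 10^4 per well and grown overnight. At about 70% confluence, medium replaced with compound at 0-100 µM from a DMSO stock (final DMSO <0.5%, DMSO as control) for 24 h. Cell number by crystal violet elution, expressed as percent of control. n=5.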

The test system of assay [3] is OC2. The assay is described as follows: Activation of phospholipase A2/C in human OC2 cells assessed as increase in intracellular calcium level at 0.1 uM. The assay is classed as cell-based. Put shortly:
as §1

Assay [4] concerns OC2. The assay is described as follows: Activation of phospholipase A2/C in human OC2 cells assessed as increase in intracellular calcium level at 100 uM. It counts as cell-based. Put shortly: as §1
Background: A change in cytosolic calcium serves as a functional read-out for many receptors and channels.

Assay [5] has as its system OC2. The assay is described as follows: Activation of phospholipase A2/C in human OC2 cells assessed as increase in intracellular calcium level at 100 uM in presence of thapsigargin. It counts as cell-based.
Assay [6] deals with OC2. In words: Activation of phospholipase A2/C in human OC2 cells assessed as decrease in intracellular calcium release at 100 uM in presence of Calcium entry blocker La3+. The assay is classed as cell-based. An outline of the steps: as §1
The subject of assay [7] is OC2. The assay is described as follows: Activation of phospholipase A2/C in human OC2 cells assessed as increase in intracellular calcium level in presence of phospholipase-A2 inhibitor aristolochc acid. It counts as cell-based. An outline of the steps:
as §1

Assay [8] has as its system OC2. In words: Activation of phospholipase A2/C in human OC2 cells assessed as increase in intracellular calcium level at 100 uM in presence of PKA inhibitor H89. The assay is classed as cell-based. Put shortly: as §1
The test system of assay [9] is OC2. The assay is described as follows: Activation of phospholipase A2/C in human OC2 cells assessed as increase in intracellular calcium level at 100 uM in presence of PKC inhibitor GF109203X. The assay is classed as cell-based. Put shortly: as §1
The test system of assay [10] is OC2. The assay is described as follows: Activation of phospholipase A2/C in human OC2 cells assessed as increase in intracellular calcium level at 100 uM pretreated with phospholipase C inhibitor […] and ATP. It counts as cell-based.
The subject of assay [11] is OC2. Described as §2. It counts as functional, cell-based. Put shortly: as §3
Assay [12] relates to OC2. In words: Activation of calcium channel in human OC2 cells assessed as increase in intracellular calcium […] in presence of La3+. The assay is classed as cell-based. Put shortly: as §1
Assay [13] deals with OC2. In words: Activation of phospholipase A2/C in human OC2 cells assessed as increase in intracellular calcium level at 100 uM in presence of protein kinase C activator PMA.

The structures appear in SMILES notation. Activity calls are given as the source filed them. The calls are words filed in the database; no cut-off is given here.

For `COC(=O)C1=C(C)NC(C)=C(C(=O)OC)C1c1ccccc1[N+](=O)[O-]`, in assay [1], the result was inactive.
Same read-out and setting: with `COC(=O)C1=C(C)NC(C)=C(C(=O)OCCN(C)Cc2ccccc2)C1c1cccc([N+](=O)[O-])c1` (configuration not stated) the entry was “inactive”; with `COc1ccc([C@@H]2Sc3ccccc3N(CCN(C)C)C(=O)[C@@H]2OC(C)=O)cc1`, “inactive”.
The IC50 is the concentration needed to halve the response being measured. On to `CCCCC[C@H](O)CC(=O)CCc1ccc(O)c(OC)c1` [GINGEROL], for which the half-inhibitory concentration (IC50) in [2] turned out to be 74.2 µM.
For the compound `CCCCC/C=C/C(=O)CCc1ccc(O)c(OC)c1` [SHOGAOL], the outcome in assay [3], in assay [5], in assay [6], in assay [7], in [10] and in assay [12] was inactive. Also, the Activity is 68% in assay [4] and “Dose-dependent effect” in assay [11]. Moreover, the result in [8], in [9] and in [13] was Active. Further, the IC50 in assay [2] amounted to 15.6 µM.
As for `COc1ccc(CCN(C)CCCC(C#N)(c2ccc(OC)c(OC)c2)C(C)C)cc1OC` (configuration not stated), the result in [1] was inactive.
